Assay outcomes as filed in PubChem BioAssay.
PAD4 FP inh – blocks human protein arginine deiminase 4. inhibition, % at 6.36 µM. recombinant PAD4, RCA probe fluorescence polarization. AID 485272. Q9UM07. 0.41% of 330,000 active;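 active = percent inhibition above a cutoff equal to the mean of all tested compounds plus 3 SD, cut at about 15% in these data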;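 note: 0% = PAD4 with RCA probe and DMSO and 100% = probe without PAD4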
PRMT1 inh – blocks human protein arginine methyltransferase 1 | recombinant PRMT1, activity-based probe fluorescence polarization | 1.3% of 370,000 active | inhibition, % at 2.79 µM | AID 652257 | Q99873;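 active = inhibition above about 21% made by adding two undisclosed values, limit read from the data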
Target sequence (Q99873 whole entry, looked up): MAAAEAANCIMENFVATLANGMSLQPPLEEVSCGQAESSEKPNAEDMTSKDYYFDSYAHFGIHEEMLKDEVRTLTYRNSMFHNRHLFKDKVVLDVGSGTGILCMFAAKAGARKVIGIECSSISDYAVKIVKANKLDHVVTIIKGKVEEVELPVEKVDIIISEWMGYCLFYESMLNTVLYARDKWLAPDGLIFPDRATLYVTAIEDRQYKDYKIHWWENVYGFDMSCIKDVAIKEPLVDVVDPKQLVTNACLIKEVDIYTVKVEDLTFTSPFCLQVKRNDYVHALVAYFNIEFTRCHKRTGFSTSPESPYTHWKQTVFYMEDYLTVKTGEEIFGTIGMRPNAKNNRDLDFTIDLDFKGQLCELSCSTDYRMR
SIAE primary – human SIAE inhibition, primary screen; SIAE FP-Rh probe binding, fluorescence polarization; inhibition, % at 9.66 µM; 0.69% of 370,000 active; AID 1053197;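 active = inhibition above a cutoff: mean of compounds within the control limits plus 3 SD of those, cut at about 17% in these data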;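 note: 0% = plate median of compound wells and 100% = probe without SIAE protein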
TCR-CD3 inh – inhibitors of human TCR-CD3 interaction | TAMRA-labeled TCR probe fluorescence, biochemical | inhibition, % at 9.4 µM | 0.37% of 360,000 active; in the data active = inhibition above about 19%;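 note: recombinant mutant TCR 2C K166C tagged with TAMRA read by polarization; 0% = receptor in buffer alone and 100% = receptor with positive control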
HTRA1 inh – blocks human HTRA1 serine peptidase | 0.5% of 340,000 active | Q92743 | inhibition, % at 5.96 µM | recombinant HTRA1, FP-rhodamine activity-based probe, fluorescence polarization; in the data active = inhibition above about 36%;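 note: 0% = enzyme with DMSO and 100% = wells lacking enzyme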
mABHD4 FP – inhibits mouse alpha/beta hydrolase domain 4; purified mABHD4, FP-Rh probe fluorescence polarization; inhibition, % at 8.92 µM; 0.54% of 370,000 active; AID 720543;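 active = inhibition exceeding the mean over every tested compound plus 3 SD, cut at about 30% in these data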;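 note: 0% = plate median of compound wells and 100% = S159A mutant with DMSO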
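Material: mouse ABHD4 enzyme, wild type; Benchmarks: S159A mutant high control, sample median low control; Buffer or medium: HEPES pH 7.0, NaCl, Pluronic buffer; Signal: fluorescence polarization; Read-out: percent inhibition of probe binding, normalized to plate controls; Timing: pre-incubation 45 min, probe exposure 60 min, at 25 °C; Dosing: 8.92 µM, single dose.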
PRMT1 confirm – PRMT1 (human) inhibition, FP confirmation; shares compounds with PRMT1 inh; recombinant His-PRMT1, activity-based probe fluorescence polarization; inhibition, % at 2.79 µM; 42% of 3,300 active; AID 687036;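 active = mean inhibition across replicates above the hit cutoff derived for the earlier primary screen, cut at about 22% in these data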
* hit, by the source's call; · = not tested or not shown. A selection: hits, their analogues and other compounds. The true share with any hit is near 2.9%.

SMILES | PAD4 FP inh | PRMT1 inh | SIAE primary | TCR-CD3 inh | HTRA1 inh | mABHD4 FP | PRMT1 confirm
O=C(OCC(=O)C12CC3CC(CC(C3)C1)C2)c1ccc(O)cc1 | 1.0 | 56.2* | 8.4 | 12.2 | -12.2 | -2.4 | -6.7
CC(C)N1CCC1(C)C(=O)Nc1ccc(-n2cccc2)cc1 (centres undefined) | · | -3.3 | -0.3 | 1.1 | · | 2.6 | ·
Cc1ccc(C)c(C(=O)CSc2n[nH]c(C)n2)c1 | -5.0 | 25.7* | -0.1 | 3.6 | 5.9 | 1.9 | 47.2*
Cc1nc(NC2CCCC2)c2nnn(Cc3ccccc3)c2n1 | · | -4.6 | 3.0 | · | · | -3.2 | ·
CC(=O)Nc1ccc(S(=O)(=O)N2CCCC(C(=O)O)C2)cc1 (centres undefined) | 6.1 | -2.6 | 7.7 | 8.3 | 4.5 | 2.1 | ·
Cc1cccc(NC(=O)C2CC(=O)n3cnnc3S2)c1 (centres undefined) | 1.2 | 84.0* | -4.4 | 3.2 | -9.5 | -19.6 | 60.4*
O=[N+]([O-])c1cc2c(cc1Br)-c1ccccc1C2 | · | 37.8* | 5.0 | 2.8 | -10.8 | 1.1 | -2.6
O=C1C2C3C=CC(C3)C2C(=O)N1c1ccc2c(c1)OCO2 (centres undefined) | -2.3 | -0.2 | 2.6 | -2.7 | 4.3 | 4.3 | ·
CC(C)(C)OC(=O)NCC12C=CC(O1)C1C(=O)N(Cc3ccccc3)C(=O)C12 (centres undefined) | -0.9 | 47.4* | -4.5 | 5.0 | 6.1 | 2.8 | 8.9
O=C(c1ccc(Cl)c(Cl)c1)N1CCC(Oc2cccnc2)CC1 | · | 1.9 | 4.6 | · | · | -1.1 | ·
C/C=C/c1ccc(O)c(OC)c1 | -6.9 | -3.2 | 11.4 | 0.9 | 3.9 | -5.6 | ·
Cc1ccc(SC(CC(=O)c2ccc(C)cc2)C(=O)O)cc1 (centres undefined) | -1.3 | 59.3* | 1.1 | 4.8 | -2.9 | 5.2 | 68.9*
COc1ccc(CNS(=O)(=O)CC2NCCc3ccccc32)cc1 (centres undefined) | · | -1.7 | 0.7 | · | · | 3.9 | ·
COc1cc(/C=C/C=C2/CC/C(=C/C=C/c3ccc(O)c(OC)c3)C2=O)ccc1O | · | 53.6* | 1.5 | 3.9 | 5.1 | 2.4 | 12.6
O=c1cc(-c2ccccc2)nc2cc(-c3ccco3)[nH]n12 | -10.7 | 30.3* | 8.1 | 1.2 | 1.8 | 15.1 | -0.5
Cc1nc2ccc(NC3=NCCCCC3)cc2s1 | -2.8 | 61.1* | 4.0 | -2.8 | -9.0 | 5.1 | 36.9*
C=CCn1c(COc2ccc(C)cc2)nnc1SCC(=O)Nc1ccc(Oc2ccccc2)cc1 | · | 0.8 | -2.1 | · | · | -6.1 | ·
COc1ccc(NC(=S)Nc2ccccc2)cc1 | 0.1 | -3.8 | 10.3 | 0.8 | 3.9 | 0.9 | ·
O=C(O)c1ccc(N/N=C/C2=C(N3CCOCC3)C(=C\c3ccccc3)/CC2)cc1 | 3.8 | 32.8* | 16.7 | -6.0 | 9.7 | 27.0 | 15.7
CCCCNS(=O)(=O)/C=C/c1ccc(F)cc1CNC(=O)OC(C)(C)C | · | -2.2 | 2.9 | · | · | -3.1 | ·
CC(=O)Nc1ccc(SC[C@H](Cc2ccccc2)N2CC[C@@H](C(C)(C)C)CCC2=O)cc1 | 5.8 | 51.5* | -9.5 | -5.2 | -46.5 | -37.9 | 39.4*
Cc1ccc2sc(C)[n+](CCO)c2c1 | 9.0 | 58.4* | -2.6 | 5.5 | 4.7 | -1.5 | 33.2*
CCOc1ccc(-n2c(SCC(=O)c3ccc4ccccc4c3)nnc2-c2ccco2)cc1 | · | 45.6* | -9.8 | · | · | -15.6 | 7.9
O=C(Nc1cccc(C(=O)O)c1)/C(=C\c1ccco1)NC(=O)c1ccccc1Cl | -2.4 | 29.8* | -1.9 | -1.8 | -4.0 | 22.0 | 4.6
COc1ccc(S[C@]2(C(=O)N(C)C)CC(=O)N(S(=O)(=O)c3ccc(F)cc3)[C@@H]2c2ccc(OC)cc2)cc1 | · | 26.4* | -5.8 | · | · | -2.8 | 27.5*
CCOC(=O)c1c(C)nsc1NCc1ccccc1 | 2.0 | 27.5* | -7.2 | -9.7 | -5.9 | 9.8 | 2.4
Fc1cccc(Cc2c(-c3ccco3)nc3ccc(Br)cn23)c1 | · | 34.1* | -7.3 | 7.0 | · | 5.6 | 10.5
CCOc1cc(/C=N/NC(N)=O)cc(Br)c1OCc1ccccc1F | 0.9 | 6.3 | -6.8 | 8.2 | -26.2 | -14.2 | ·
O=C(O)c1ccc(S(=O)(=O)c2ccc([N+](=O)[O-])cc2[N+](=O)[O-])cc1 | 5.5 | 29.9* | 3.1 | -11.3 | 4.7 | 9.1 | 26.8*
